Experimental data published in ChEMBL document CHEMBL3400126, “Benzo-fused lactams from a diversity-oriented synthesis (DOS) library as inhibitors of scavenger receptor BI (SR-BI)-mediated lipid uptake” (Bioorg Med Chem Lett, 2015).
≈ marks a conversion by molar mass, not a printed value. Calls of active or inactive are those of the source. The rule behind the calls is not given here.

Columns and labels:
[1] = biological target: T1, Scavenger receptor class B member 1 (Mus musculus, UniProt Q61009); assay: (§1) Inhibition of mouse SR-B1 overexpressed in CHO cells assessed as inhibition of [3H]cholesteryl ester uptake into cells after 2 to 3 hrs by liquid scintillation counting; assay type: cell-based
T1 sequence (Q61009 whole entry): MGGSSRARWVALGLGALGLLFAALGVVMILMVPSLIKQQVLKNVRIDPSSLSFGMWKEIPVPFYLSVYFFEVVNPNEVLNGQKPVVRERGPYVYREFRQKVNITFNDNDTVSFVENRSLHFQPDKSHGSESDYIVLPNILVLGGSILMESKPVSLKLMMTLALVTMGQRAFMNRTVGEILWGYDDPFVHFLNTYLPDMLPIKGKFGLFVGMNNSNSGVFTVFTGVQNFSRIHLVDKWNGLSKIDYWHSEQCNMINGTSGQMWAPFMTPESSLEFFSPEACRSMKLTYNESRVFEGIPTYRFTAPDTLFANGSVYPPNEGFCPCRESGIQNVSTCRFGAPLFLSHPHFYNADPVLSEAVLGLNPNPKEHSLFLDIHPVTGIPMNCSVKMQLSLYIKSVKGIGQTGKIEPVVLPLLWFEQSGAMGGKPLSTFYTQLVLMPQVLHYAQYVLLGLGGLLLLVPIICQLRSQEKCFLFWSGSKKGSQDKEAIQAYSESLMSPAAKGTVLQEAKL
Outline: (§2)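 IdlA[mSR-BI] cells exposed to HDL carrying [³H]-labeled cholesteryl oleate ester; cellular uptake of [³H]CE measured across a compound dilution series, IC₅₀ from dose-response curve.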

[2] = Stability in mouse liver microsomes assessed as compound remaining at 1 uM after 1 hr by UHPLC-MS analysis; assay type: ADME; details: read-out: Stability
Outline: (§3)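 Compound incubated 1 h with mouse or human liver microsomes; percent parent remaining determined.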

[3] = Stability in human plasma assessed as compound remaining at 5 uM after 5 hrs by UPLC-MS analysis; assay type: ADME, cell-free; details: read-out: Stability
Outline: (§4)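 Compound incubated 5 h in human or mouse plasma; percent parent remaining determined.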

[4] = biological target: T2, Scavenger receptor class B member 1 (Mus musculus) (UniProt Q61009); assay: Inhibition of mouse SR-B1 overexpressed in CHO cells assessed as inhibition of receptor-mediated Alexa-594-labeled transferrin endocytosis up to 35 uM; assay type: cell-based
T2 sequence (whole entry): T1 sequence (Q61009 whole entry)
Outline: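 Receptor-mediated endocytosis in IdlA[mSR-BI] cells followed by uptake of Alexa-594-labeled transferrin, compound tested at concentrations up to 35 μM.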

[5] = Stability in human liver microsomes assessed as compound remaining at 1 uM after 1 hr by UHPLC-MS analysis; assay type: ADME; details: read-out: Stability; outline: as §3
[6] = Aqueous solubility of the compound in PBS at pH 7.4 with 1 % DMSO after 24 hrs by UPLC-MS analysis; assay type: physicochemical; details: for solubility at 24 h: PBS with 1% DMSO, pH 7.4; for solubility: buffer, pH 7.4, 24 h
L-type calcium channel = L-type calcium channel (Homo sapiens, UniProt O60840+Q01668+Q13698+Q13936); assay: Inhibition of L-type calcium channel (unknown origin) at 10 uM
[7] = Plasma protein binding in human at 5 uM after 5 hrs by equilibrium dialysis; assay type: ADME, cell-free; details: read-out: PPB (converted)
Outline: (§5)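 Fraction bound to plasma proteins measured separately in human and mouse plasma.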

[8] = biological target: T1, Scavenger receptor class B member 1; assay: Activity at mouse SR-B1 overexpressed in CHO cells assessed as enhancement of binding of ALexa-488-labeled HDL particles to cells after 3 hrs
[9] = Plasma protein binding in mouse at 5 uM after 5 hrs by equilibrium dialysis; assay type: ADME, cell-free; details: read-out: PPB (converted); outline: as §5
CHO = assay: Cytotoxicity against CHO cells after 24 hrs by CellTiterGlo assay; assay type: cell-based, Cricetulus griseus; details: chinese hamster
Outline: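 IdlA[mSR-BI] cells (CHO overexpressing mouse SR-BI) incubated with compound for 24 h; cellular ATP levels read by CellTiter-Glo luminescence.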

[10] = Stability in mouse plasma assessed as compound remaining at 5 uM after 5 hrs by UPLC-MS analysis; assay type: ADME, cell-free; details: read-out: Stability; outline: as §4
[11] = biological target: T2, Scavenger receptor class B member 1 (Mus musculus); assay: Inhibition of mouse SR-B1 overexpressed in CHO cells assessed as inhibition of transfer of the fluorescent lipid DiI from HDL particles to cells at 1 uM after 3 hrs; assay type: cell-based
[12] = biological target: T2, Scavenger receptor class B member 1 (Mus musculus); assay: as §1; assay type: cell-based; outline: as §2
[13] = biological target: T1, Scavenger receptor class B member 1; assay: Inhibition of mouse SR-B1 overexpressed in CHO cells assessed as inhibition of transfer of the fluorescent lipid DiI from HDL particles to cells after 3 hrs; assay type: cell-based
Outline: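 Primary assay: uptake of fluorescent lipid DiI from DiI-labeled HDL particles into IdlA[mSR-BI] cells, i.e. CHO cells overexpressing mouse SR-BI. Read-out is cell-associated DiI fluorescence. Compounds that quenched DiI-HDL fluorescence in a dose-dependent manner were excluded by counterscreen. 1 μM BLT-1 served as positive control.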

## C[C@H](C(=O)NC1CCCC1)N(C(=O)Cn1nnc(-c2ccc3c(c2)OCO3)n1)C1CCCCC1
[1]
  IC50: 5 nM

## COc1c(NC(=O)C(=O)c2ccc(OCCN3CCOCC3)c3ccccc23)cc(C(C)(C)C)cc1NS(C)(=O)=O [ITX-5061]
[1]
  IC50: 770 nM

## CC(C)NC(=O)Nc1ccc2c(c1)C(=O)N([C@H](C)CO)C[C@@H](C)[C@H](CN(C)S(=O)(=O)c1ccc(Cl)cc1)O2
[2]
  remaining at 1 h, 1 µM: 25%
[3]
  remaining at 5 h, 5 µM: > 99%
[4]
  inhibition: inactive
[5]
  remaining at 1 h, 1 µM: 10%
[6]
  solubility at 24 h: 79 µM (≈ 44.8 µg/mL)
[1]
  IC50: 250 nM
L-type calcium channel
  inhibition at 10 µM: 19%
[7]
  fraction unbound at 5 h, 5 µM: 0.055
[8]
  EC50: 400 nM
[9]
  fraction unbound at 5 h, 5 µM: 0.053
CHO
  Activity: Non-toxic
[10]
  remaining at 5 h, 5 µM: > 99%

## CCCCCCC1CCC/C1=N\NC(N)=S (stereo not drawn)
[11]
  inhibition: > 70%

## COCC(=O)n1ccc2cc(-c3csc(NC(=O)c4cc(OC)cc(OC)c4)n3)ccc21
[6]
  solubility at 24 h: 0.57 µM (≈ 0.257 µg/mL)
[12]
  inhibition: Active

## C[C@@H]1CN([C@H](C)CO)C(=O)c2cc(NC(=O)Cc3cn(C)c4ccccc34)ccc2O[C@H]1CN(C)S(=O)(=O)c1ccc(Cl)cc1
[6]
  solubility: 0.1 µM (≈ 0.0653 µg/mL)
[13]
  IC50: 180 nM
CHO
  Activity: Non-toxic

## C[C@@H]1CN([C@H](C)CO)C(=O)c2cc(NC(=O)Cc3cn(C)c4ccccc34)ccc2O[C@H]1CN(C)S(=O)(=O)c1cn(C)cn1
[6]
  solubility: 79 µM (≈ 49.2 µg/mL)
[13]
  IC50: 6400 nM
CHO
  Activity: Non-toxic
